From ChEMBL document CHEMBL1156837, “Synthesis and the biological evaluation of arylnaphthalene lignans as anti-hepatitis B virus agents” (Bioorg Med Chem, 2010)
Active and inactive are the calls of the source. The rule behind the calls is not given here.

Assays:
[1] = test system: Hepatitis B virus; assay: Antiviral activity against Hepatitis B virus in human HepA2 cells assessed as reduction of HBsAg secretion after 48 hrs by enzyme immunoassay; type: functional, organism-based
Outline: (§1)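 HepA2 cells (HepG2 carrying tandem-repeat full-length HBV DNA) seeded at 8 × 10⁴ cells/well in DMEM with 10% fetal calf serum, attached overnight, washed twice with PBS pH 7.0, then exposed to various concentrations in serum-free DMEM for 48 h. Secreted HBsAg and HBeAg in medium measured by enzyme immunoassay; EC50 as concentration giving 50% of untreated level; mean ± SD, n = 3.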

[2] = Cytotoxicity against human HepA2 cells after 48 hrs by MTT assay; type: cell-based
Outline: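 HepA2 cells seeded in 96-well plates in DMEM and treated with various concentrations of compound for 2 days; cell number measured by MTT; CC50 taken as concentration giving cell growth at 50% of untreated cells.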

[3] = test system: Hepatitis B virus; assay: Suppression of enhancer 1 promoter activity of Hepatitis B virus in human HepA2 cells at 3 uM by luciferase reporter gene assay; type: functional, organism-based
Outline: (§2)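 HepA2 cells transfected by lipofectamine 2000 with HBV S1P, S2P, core, X or enhancer I/X promoter–luciferase constructs plus β-gal vector, then held in serum-free DMEM with compound (0.9 or 3.0 µM) for 48 h. Lysate luciferase normalized to protein (Bradford) and β-gal, untreated set to one; mean ± SEM, at least three independent experiments.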

[4] = test system: Hepatitis B virus; assay: Antiviral activity against Hepatitis B virus ayw in human M33 cells containing Lamivudine resistant HBV genome with DNA polymerase L515M/M539V mutation genome cells assessed as reduction of viral DNA level after 6 days by RT-PCR; type: functional, organism-based
Outline: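 M33 cells (HepG2 carrying HBV with the L515M/M539V polymerase double mutation) were maintained in DMEM with 10% FCS at 37 °C under 5% CO₂. Cells were seeded at 5 × 10⁶ per 100 mm dish and treated with graded drug concentrations in serum-free DMEM. Viral DNA was extracted from the medium and quantified by real-time PCR against an HBV plasmid standard curve (10³–10⁷ copies), reported as mean, SD, n = 3.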

[5] = test system: Hepatitis B virus; assay: Suppression of viral X protein promoter activity of Hepatitis B virus in human HepA2 cells at 3 uM by luciferase reporter gene assay; type: functional, organism-based; outline: as §2
[6] = test system: Hepatitis B virus; assay: Antiviral activity against Hepatitis B virus ayw in human 1.3ES2 cells stably transfected with 1.3 fold wild type HBV ayw strain genome cells assessed as reduction of viral pregenomic RNA level after 2 days by Northern blot; type: functional, organism-based
Outline: (§3)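 1.3ES2 cells (HepG2 with 1.3 copies of HBV genome integrated) grown in DMEM with 10% fetal calf serum to confluence in 100 mm dishes, then switched to serum-free DMEM with compound (0, 1.5, 3.0, 9.0 µM) for 48 h. Total RNA Northern-hybridized with HBV DNA probe; 3.5-kb and 2.4/2.1-kb transcripts read, GAPDH mRNA as internal marker; representative of three independent experiments.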

[7] = test system: Hepatitis B virus; assay: Suppression of large viral surface antigen promoter activity of Hepatitis B virus in human HepA2 cells at 3 uM by luciferase reporter gene assay; type: functional, organism-based; outline: as §2
[8] = test system: Hepatitis B virus; assay: Antiviral activity against Hepatitis B virus ayw in human 1.3ES2 cells stably transfected with 1.3 fold wild type HBV ayw strain genome cells assessed as reduction of major HbsAg mRNA level after 2 days by Northern blot; type: functional, organism-based; outline: as §3
[9] = test system: Hepatitis B virus; assay: Suppression of viral core protein promoter activity of Hepatitis B virus in human HepA2 cells at 3 uM by luciferase reporter gene assay; type: functional, organism-based; outline: as §2
[10] = test system: Hepatitis B virus; assay: Antiviral activity against Hepatitis B virus ayw in human 1.3ES2 cells stably transfected with 1.3 fold wild type HBV ayw strain genome cells assessed as reduction of viral DNA level after 6 days by RT-PCR; type: functional, organism-based
[11] = test system: Hepatitis B virus; assay: Suppression of major viral surface promoter activity of Hepatitis B virus in human HepA2 cells at 3 uM by luciferase reporter gene assay; type: functional, organism-based; outline: as §2
[12] = Cytotoxicity against human HepA2 cells assessed as effect on cell proliferation after 48 hrs by WST1 dye reduction assay; type: cell-based; settings: hepa2, 48 h
Outline: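 HepA2 cells treated alongside the antigen assay in serum-free DMEM for 48 h after PBS wash; WST-1 added for 0.5 h and formazan formation used to estimate viable cells per well; mean ± SD, n = 3.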

[13] = test system: Hepatitis B virus; assay: Antiviral activity against Hepatitis B virus in human HepA2 cells assessed as reduction of HBsAg secretion after 48 hrs by ELISA; type: functional, organism-based; settings: HepA2, 48 h; outline: as §1
[14] = test system: Hepatitis B virus; assay: Antiviral activity against Hepatitis B virus ayw in human 1.3ES2 cells stably transfected with 1.3 fold wild type HBV ayw strain genome cells assessed as reduction of HbeAg mRNA level after 2 days by Northern blot; type: functional, organism-based; outline: as §3
[15] = test system: Hepatitis B virus; assay: Antiviral activity against Hepatitis B virus ayw in human 1.3ES2 cells stably transfected with 1.3 fold wild type HBV ayw strain genome cells assessed as reduction of large HbsAg mRNA level after 2 days by Northern blot; type: functional, organism-based; outline: as §3
[16] = test system: Hepatitis B virus; assay: Antiviral activity against Hepatitis B virus ayw in human 1.3ES2 cells stably transfected with 1.3 fold wild type HBV ayw strain genome cells assessed as reduction of viral core protein level after 2 days by Western blot; type: functional, organism-based
Outline: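 1.3ES2 cells in 100 mm dishes treated with compound (0, 1.5, 3.0, 9.0 µM) in serum-free DMEM for 48 h; total cell lysates resolved by SDS-PAGE and immunoblotted with mouse anti-HBV core antibody.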

[17] = test system: Hepatitis B virus; assay: Antiviral activity against Hepatitis B virus in human HepA2 cells assessed as reduction of HBeAg secretion after 48 hrs by ELISA; type: functional, organism-based; settings: HepA2, 48 h; outline: as §1
[18] = Hepatitis B virus, HepA2, 48 h, read-out: EC50

SMILES | CC50 at 48 h [2] | EC50 [1, 18] | other results
COc1ccc(-c2c3c(cc4ccc5c(c24)OCO5)C(=O)OC3=O)cc1OC |  |  | EC50 ([1]; hepa2): Not Active
O=C1OCc2c1cc1c(Br)cc3c(c1c2-c1ccc2c(c1)OCO2)OCO3 | 6.33 µM | > 12.5 µM | 
O=C1OC(=O)c2c1cc1ccc3c(c1c2-c1ccc(OC(F)(F)F)cc1)OCO3 |  |  | EC50 ([1]; hepa2): Not Active
COC(=O)c1c(C(=O)OC)c(-c2ccc3c(c2)OCO3)c2c3c(ccc2c1OC)OCO3 | 8.93 µM | > 12.5 µM | 
COc1ccc(-c2c3c(cc4ccc5c(c24)OCO5)C(=O)OC3)cc1OC | 5.86 µM | 7.64 µM | 
COC(=O)c1c(C(=O)O)c(OC)c2ccc3c(c2c1-c1ccc2c(c1)OCO2)OCO3 | 7.87 µM | > 12.5 µM | 
COC(=O)c1c(C(=O)OC)c(-c2ccc3c(c2)OCO3)c2c3c(ccc2c1O)OCO3 | 7.04 µM | > 12.5 µM | 
O=C1OC(=O)c2c1cc1ccc3c(c1c2-c1ccc2c(c1)OCO2)OCO3 | 11.8 µM | > 12.5 µM | 
CC(=O)OCc1cc2ccc3c(c2c(-c2ccc4c(c2)OCO4)c1CO)OCO3 | > 12.5 µM | 0.42 µM | 
COc1cc(-c2c3c(cc4ccc5c(c24)OCO5)C(=O)OC3)ccc1OCc1ccccc1 | > 12.5 µM | > 12.5 µM | 
COc1cc(-c2c3c(cc4ccc5c(c24)OCO5)C(=O)OC3=O)ccc1OCc1ccccc1 | 11.7 µM | > 12.5 µM | 
COc1ccc(-c2c3c(cc4ccc5c(c24)OCO5)COC3=O)cc1OCc1ccccc1 | > 12.5 µM | > 12.5 µM | 
CC(=O)OCCN1C(=O)c2cc3ccc4c(c3c(-c3ccc5c(c3)OCO5)c2C1=O)OCO4 | > 12.5 µM | > 12.5 µM | inhibition [3]: inactive; inhibition [4]: inactive; inhibition [5]: inactive; inhibition [6]: inactive; inhibition [7]: inactive; inhibition [8]: inactive; inhibition [9]: inactive; inhibition [10]: inactive; inhibition [11]: inactive
CC(=O)OCc1cc2ccc3c(c2c(-c2ccc4c(c2)OCO4)c1C=O)OCO3 | 4.69 µM | > 12.5 µM | 
O=C1OCc2cc3ccc4c(c3c(-c3ccc5c(c3)OCO5)c21)OCO4 | > 12.5 µM | 2.18 µM | 
N#Cc1cc2c(c3c(-c4ccc5c(c4)OCO5)c4c(cc13)C(=O)OC4)OCO2 | > 12.5 µM | > 12.5 µM | 
CC(=O)OCc1cc2ccc3c(c2c(-c2ccc4c(c2)OCO4)c1COC(C)=O)OCO3 | 6.91 µM | 1.22 µM | 
O=C1OCc2c1cc1ccc3c(c1c2-c1ccc2c(c1)OCO2)OCO3 [HELIOXANTHIN] | 11.3 µM | 0.16 µM | 
BrCc1cc2ccc3c(c2c(-c2ccc4c(c2)OCO4)c1CBr)OCO3 |  |  | EC50 ([1]; hepa2): Not Active
O=C1OCc2c1cc1c(Br)cc3c(c1c2-c1cc2c(cc1Br)OCO2)OCO3 | > 12.5 µM | > 12.5 µM | 

SMILES | CC50 at 48 h [2] | EC50 [1, 18] | other results
O=C1OCc2c1cc1ccc3c(c1c2-c1ccc(OCc2ccccc2)c(OCc2ccccc2)c1)OCO3 | > 12.5 µM | > 12.5 µM | 
OCc1cc2ccc3c(c2c(-c2ccc4c(c2)OCO4)c1CO)OCO3 | > 12.5 µM | 1.41 µM | 
O=C1c2cc3ccc4c(c3c(-c3ccc5c(c3)OCO5)c2C(=O)N1CCO)OCO4 | > 12.5 µM | > 12.5 µM | 
O=C(O)c1cc2ccc3c(c2c(-c2ccc4c(c2)OCO4)c1CO)OCO3 | > 12.5 µM | 0.89 µM | 
CCOC(=O)c1cc2ccc3c(c2c(-c2ccc4c(c2)OCO4)c1C(=O)OCC)OCO3 | > 12.5 µM | > 12.5 µM | 
COc1ccc(-c2c3c(cc4ccc5c(c24)OCO5)C(=O)OC3)cc1OCc1ccccc1 | > 12.5 µM | > 12.5 µM | 
COc1cc(-c2c3c(cc4ccc5c(c24)OCO5)COC3=O)ccc1OCc1ccccc1 |  |  | EC50 ([1]; hepa2): Not Active
COc1ccc(-c2c3c(cc4ccc5c(c24)OCO5)C(=O)OC3)cc1O | 10.1 µM | 0.14 µM | Activity [12]: Non-toxic; inhibition [3]: Active; inhibition [4]: Dose-dependent effect; inhibition [5]: inactive; EC50 [13]: 0.06 µM; inhibition [14]: Dose-dependent effect; inhibition [15]: Dose-dependent effect; inhibition [7]: Active; inhibition [16]: Dose-dependent effect; inhibition [9]: Active; inhibition [10]: Dose-dependent effect; inhibition [11]: Active; EC50 [17]: 0.14 µM
Nc1ccn([C@@H]2CS[C@H](CO)O2)c(=O)n1 |  |  | inhibition [4]: inactive; inhibition [10]: Active
O=C1C=Cc2cc3c(c(-c4ccc5c(c4)OCO5)c2C1=O)COC3=O | 7.49 µM | > 12.5 µM | 
O=C1OCc2cc3ccc4c(c3c(-c3ccc(OCc5ccccc5)c(OCc5ccccc5)c3)c21)OCO4 | > 12.5 µM | > 12.5 µM | 
COc1cc(-c2c3c(cc4ccc5c(c24)OCO5)C(=O)OC3)ccc1O | > 12.5 µM | 1.89 µM | 
O=Cc1cc2ccc3c(c2c(-c2ccc4c(c2)OCO4)c1C=O)OCO3 | 5.31 µM | 2.39 µM | 
O=C1OCc2c1cc1ccc3c(c1c2-c1ccc(OC(F)(F)F)cc1)OCO3 | > 12.5 µM | > 12.5 µM | 
COc1ccc(-c2c3c(cc4ccc5c(c24)OCO5)C(=O)OC3=O)cc1OCc1ccccc1 | > 12.5 µM | > 12.5 µM | 
COC(=O)c1c(C(=O)O)c(O)c2ccc3c(c2c1-c1ccc2c(c1)OCO2)OCO3 | 7.01 µM | > 12.5 µM | 
O=C1OCc2c1cc1ccc3c(c1c2-c1ccc(O)c(O)c1)OCO3 | 7.01 µM | 3.06 µM | 
O=C1OC(=O)c2c1cc1ccc3c(c1c2-c1ccc(OCc2ccccc2)c(OCc2ccccc2)c1)OCO3 | > 12.5 µM | > 12.5 µM | 
N#Cc1cc2c(c3c(-c4cc5c(cc4Br)OCO5)c4c(cc13)C(=O)OC4)OCO2 | > 12.5 µM | > 12.5 µM | 
